Measured values as given in PubChem BioAssay AID624268 (The Scripps Research Institute Molecular Screening Center, 2012).
The campaign covered roughly 360,000 compounds. About 1,500 (0.42%) were called active.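 How the source made its calls: active means inhibition above a per-plate cutoff of the control wells' mean inhibition plus 3 SD (cut at about 5.5% in these data); inactive means the rest.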 Many of the other results were omitted from the sample, so actives are more common in it than they were.

What follows are compounds tested on methionyl-tRNA synthetase (Trypanosoma brucei brucei) (assay: inhibition of trypanosome methionyl-tRNA synthetase – biochemical, luminescence, primary screen (AID 624268;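 further: 0% = DMSO wells median and 100% = median of wells with control inhibitor compound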)). Settings: purified T. brucei MetRS, ATP depletion, Kinase-Glo luminescence; at 11.9 µM; hits give high values.
Procedure, shortened: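 Dosing: 11.9 µM compound single dose, 0.9% DMSO; Assay system: purified T. brucei MetRS enzyme; Measured by: Kinase-Glo luciferase luminescence reporting remaining unconsumed ATP; Schedule: 15 min plus 2 h at 25 °C.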

Row | Structure (SMILES) | inhibition
1 | C/C(=N/NC(=O)c1cc(Cl)ccc1O)C12CC3CC(CC(C3)C1)C2 | -0.58% (inactive)
2 | Cc1cc(C(C)(C)C)cc(S(=O)(=O)Nc2ccc(C(=O)O)cc2)c1C | 0.3% (inactive)
3 | CCC(C(=O)Nc1ccc(C(C)C)cc1)c1ccccc1 (stereo unspecified) | 0.33% (inactive)
4 | O=C(Cn1c(NCCO)nc2ccccc21)c1ccc(Cl)cc1Cl | 8.55% (active)
5 | CCOC(=O)C(=CNNc1ccsc1C(=O)OC)C(=O)OCC | 0.74% (inactive)
6 | C[C@H]1CN(c2ccc(Br)cc2)C(=O)[C@@H]1CC(=O)Nc1ccc(Br)cc1 | -0.7% (inactive)
7 | C[N+](C)(C)CCOP(=O)([O-])OC[C@H](O)CO | -0.22% (inactive)
8 | COc1ccc(-n2c(SCC(=O)NCc3ccco3)nnc2-c2c[nH]c3ccccc23)cc1 | 6.44% (active)
9 | CCc1c(C)n([O-])c2c([n+]1=O)CCCCC2 | -0.95% (inactive)
10 | COc1ccc(OC)c(NC(=O)C2(C)CCN2C(=O)Cc2ccccc2)c1 (stereo unspecified) | -0.17% (inactive)
11 | Cc1ccc(S(=O)(=O)Nc2nc(CN3CCOCC3)nc3sc(C)c(C)c23)cc1 | -0.08% (inactive)
12 | Cc1ccc(S(=O)(=O)N2CCN(C(=O)c3ccc(-n4cncn4)c([N+](=O)[O-])c3)CC2)cc1 | 1.45% (inactive)
13 | CCCOn1c(-n2nc(C)cc2C)nc2ccccc2c1=O | -0.74% (inactive)
14 | Cc1ccc(-c2cnc(C(O)c3cc(Cl)cc(Cl)c3)[nH]2)cc1 (stereo unspecified) | 40.4% (active)
15 | Cc1cccc(-c2cnc(C(O)c3cc(C)cc(C)c3)[nH]2)c1 (stereo unspecified) | -0.08% (inactive)
16 | CCc1nc(C)cn1S(=O)(=O)c1cc([N+](=O)[O-])ccc1Cl | -0.04% (inactive)
17 | CCO[C@H]1OC(C(=O)Nc2ccccc2)=C[C@@H](C2CC2)[C@@H]1CCCO | -0.28% (inactive)
18 | N#CC(C(=O)c1ccc(S(=O)(=O)N2CCCCCC2)cc1)c1nc2ccccc2[nH]1 (stereo unspecified) | -0.41% (inactive)
19 | COc1cccc(C(CC(=O)NCCN2CCOCC2)NS(=O)(=O)c2ccc(C)cc2)c1OC (stereo unspecified) | -0.3% (inactive)
20 | Clc1ccc(-c2cc(C3CCNCC3)[nH]n2)c(Cl)c1 | 39.1% (active)
21 | O=C(NNC(=O)c1ccc(-n2cncn2)c([N+](=O)[O-])c1)c1ccccc1 | 17.1% (active)
22 | O=Cc1c(NCCCN2CCCC2=O)c2ccccc2[nH]c1=O | -0.57% (inactive)
23 | CC(C)(CNC(=O)c1cc(=O)[nH]c2ccccc12)N1CCOCC1 | 0.28% (inactive)
24 | CC(=O)Nc1cc(-c2cccc(CO)c2)cn2c(-c3cccc(C(F)(F)F)c3)cnc12 | -0.15% (inactive)

Row | Structure (SMILES) | inhibition
25 | CCO[C@@H]1OC(C(=O)NCc2nc3ccccc3[nH]2)=C[C@H](C2CCCCC2)[C@H]1CCCO | 15.3% (active)
26 | Cc1ccc(C)c2[nH]c(=O)c(CCNC(=O)CC(C)C)cc12 | 0.44% (inactive)
27 | CCc1ccc(N(CC(=O)Nc2sc3c(c2C(=O)OC)CCCC3)S(C)(=O)=O)cc1 | 0.46% (inactive)
28 | Cc1cc(C)cc(NC(=O)NCc2ccccn2)c1 | -0.48% (inactive)
29 | COc1ccc(C2CC(c3ccc(Cl)cc3Cl)Nc3nc(N)nn32)cc1OC (stereo unspecified) | 9.33% (active)
30 | CC(C)(C)c1ccc(S(=O)(=O)NC(=O)C2(C)CCN2C(=O)CC2CC2)cc1 (stereo unspecified) | -0.1% (inactive)
31 | COc1ccc(CCn2ccc(O)c(Cc3ccc(Cl)cc3Cl)c2=O)cc1OC | 6.37% (active)
32 | CCN(CC)CCNC(=O)c1ccc(NC(=O)c2c(F)cccc2Cl)cc1 | -0.39% (inactive)
33 | O=C(NCc1cccc(CNC(=O)Nc2cccc(O)c2)c1)Nc1cccc(O)c1 | 8.03% (active)
34 | CCO[C@H]1OC(C(=O)O)=C[C@@H](C2CCCCC2)[C@@H]1CCCO | -0.27% (inactive)
35 | O=C(Nc1ccc(S(=O)(=O)Nc2ncccn2)cc1)c1cncc(Br)c1 | 64.2% (active)
36 | Cc1ccc(-c2csc(C(C#N)=C(O)CN3CCN(C(=O)c4ccco4)CC3)n2)cc1 | -0.54% (inactive)
37 | O=C(NC(=S)Nc1ccc(S(=O)(=O)Nc2ncccn2)cc1)c1cccc(Br)c1 | 0.66% (inactive)
38 | Cc1csc(=O)n1CCC(=O)OCC(=O)NNC(=O)c1ccc(Br)cc1 | -0.33% (inactive)
39 | Cc1ccccc1OCC(=O)NNC(=O)c1ccc(-n2cncn2)c([N+](=O)[O-])c1 | 8.29% (active)
40 | NC(=S)NN=Cc1ccc(OC(=O)COc2cc(Cl)c(Cl)cc2Cl)cn1 | 0.02% (inactive)
41 | CC/C(O)=C1\C(=O)CC(C)(C)CC1=NCCc1nc2ccccc2[nH]1 | 0.39% (inactive)
42 | Clc1ccc(-c2cc(-c3ccccn3)on2)c(Cl)c1 | 0.55% (inactive)
43 | O=C(/C(=N\O)n1cncn1)c1ccc(Br)cc1Br | 17.9% (active)
44 | CC(=O)C1(C)N(O)C(C)(C)C(c2cccs2)=[N+]1[O-] (stereo unspecified) | -1.27% (inactive)
45 | OC(c1ccc(Cl)cc1)c1ncc(-c2ccc(Cl)cc2)[nH]1 (stereo unspecified) | 2.49% (inactive)
46 | Cc1cccc(C)c1-n1nnnc1C(CCc1ccccc1)N1CCN(C/C=C/c2ccccc2)CC1 (stereo unspecified) | -1% (inactive)
47 | CCn1c(SCC(=O)N(C)C2CCS(=O)(=O)C2)nnc1-c1cccs1 (stereo unspecified) | -0.25% (inactive)
48 | CCOc1ccc(C(=O)Nc2cc(Cl)ccc2-n2cncn2)cc1OC | -0.61% (inactive)

Row | Structure (SMILES) | inhibition
49 | O=C(O)CCn1c(O)c(C=C2N=c3ccccc3=N2)sc1=S | 7.5% (active)
50 | COc1ccccc1C(=O)N(Cc1ccc(C)o1)C1CCS(=O)(=O)C1 (stereo unspecified) | -0.11% (inactive)
51 | O=C1CSc2ccc(C(=O)NCc3ccccn3)cc2N1 | -0.41% (inactive)
52 | O=C(/C=C(O)/C=C/c1ccc(O)cc1)/C=C/c1ccc(O)cc1 | -0.28% (inactive)
53 | CN(C(=O)CSc1nnc(-c2ccc3c(c2)OCO3)o1)C1CCS(=O)(=O)C1 (stereo unspecified) | -0.28% (inactive)
54 | COc1cc(C2C(C#N)=C(C)NC3=C2C(=O)CC(C)(C)C3)ccc1O (stereo unspecified) | -1.19% (inactive)
55 | O=C(c1ccco1)N1CCN(CC(=O)N(C2CCCCC2)C2CCS(=O)(=O)C2)CC1 (stereo unspecified) | -0.62% (inactive)
56 | NS(=O)(=O)c1ccc(CCNC(=O)NC2CCCCC2)cc1 | -1.44% (inactive)
57 | c1ccc(-c2ccc3c(c2)NC(C2Nc4cc(-c5ccccc5)ccc4O2)O3)cc1 (stereo unspecified) | -0.77% (inactive)
58 | CSc1ccc(S(=O)(=O)NCc2ccc(Cl)cc2)cc1 | -1.21% (inactive)
59 | COc1ccc(CCOC(=O)CNC(=O)c2ccc(Cl)cc2Cl)cc1 | 0.12% (inactive)
60 | Cc1cccc(N2CCN(C(c3ccc(N(C)C)cc3)c3nnnn3C(C)(C)C)CC2)c1C (stereo unspecified) | -1.18% (inactive)
61 | COCCCNCCOCCOc1ccc(Cl)cc1Br | 1.56% (inactive)
62 | COc1ccc(S(=O)(=O)c2c[nH]c(=S)[nH]c2=O)cc1Cl | -0.79% (inactive)
63 | O=C(NCc1ccccc1)c1cccc(NC(=O)C2CCCCC2)c1 | -0.28% (inactive)
64 | O=C(OCc1nc2ccccc2[nH]1)C1CCCCC1 | 14.4% (active)
65 | O=c1c2ccccc2nc2n1C(CSCc1cccc(C(F)(F)F)c1)CS2 (stereo unspecified) | -1% (inactive)
66 | CCOc1ccc(NC(=O)CC(Cc2ccc(Cl)cc2)C(=O)O)cc1 (stereo unspecified) | -0.95% (inactive)
67 | Cc1c(CN2CCC(CO)(CCOc3ccccc3)CC2)[nH]c2ccc(Cl)cc12 | 8.27% (active)
68 | O=C(O)c1cccnc1Sc1ncnc2sc3c(c12)CCC3 | -0.25% (inactive)
69 | CCn1c(CSCc2c(Cl)cccc2Cl)n[nH]c1=S | 0.37% (inactive)
70 | NC1=NC(=O)S/C1=C\c1ccc(O)cc1 | 22.9% (active)
71 | Cc1cc(C(=O)NNC(=O)c2cccc(S(=O)(=O)N3CCOCC3)c2)c2ccccc2n1 | -0.24% (inactive)
72 | O=C(CSCC(=O)Nc1cccc([N+](=O)[O-])c1)Nc1ccccc1 | 8.16% (active)

Row | Structure (SMILES) | inhibition
73 | NC(=O)CC[C@@H]1NC(=O)[C@@H]2CCCN2C(=O)c2cc([N+](=O)[O-])cc(F)c2NCCC[C@@H](C(N)=O)NC1=O | -0.23% (inactive)
74 | O=C(/C=C/c1cccs1)c1cc(Cl)ccc1OC(=O)N1CCOCC1 | -0.94% (inactive)
75 | CCOC(=O)C1=C(c2ccccc2)NC(=O)NC1c1cc(OCC)c(O)c([N+](=O)[O-])c1 (stereo unspecified) | -0.17% (inactive)
76 | C=CCN1CCN(C(=O)CCCc2ccccc2)CC1 | 0.23% (inactive)
77 | CN(C)CCn1c(=S)[nH]c2ccc(Cl)cc2c1=O | 0.6% (inactive)
78 | CCC(C)[C@H](NC(=O)N1c2ccccc2NC(=O)[C@@H]1C(C)C)C(=O)N[C@@H](Cc1ccccc1)C(=O)O (stereo partly specified) | -1.81% (inactive)
79 | CC(=O)c1ccc(NC(=O)c2ccc(-n3cncn3)c([N+](=O)[O-])c2)cc1 | 36.6% (active)
80 | O=C1CC(C(=O)O)NC(=S)N1 (stereo unspecified) | 0.05% (inactive)
81 | CCOn1c(=O)c(=O)n(O)c2ccccc21 | 0.13% (inactive)
82 | CN(C)CCNC(=O)c1ccc(-c2cn3c(-c4ccc(Oc5ccccc5)cc4)cnc3cn2)cc1 | 0.12% (inactive)
83 | O=S(=O)(c1ccccc1)N1CCC(c2ccccc2)CC1 | 0.06% (inactive)
84 | CC1CN(S(=O)(=O)c2cccc(C(F)(F)F)c2)CN1C(=O)N1CCOCC1 (stereo unspecified) | -0.97% (inactive)
85 | CCN1CCCC1Cn1cnc2c([nH]c3cc(OC)ccc32)c1=O (stereo unspecified) | 0.01% (inactive)
86 | COc1ccccc1CCC(=O)OCC(=O)N1CCN(S(=O)(=O)c2ccc(C)cc2C)CC1 | -0.39% (inactive)
87 | COc1ccc(NC(=O)C(NC(C)=O)C(=O)NCc2ccccc2Cl)cc1 (stereo unspecified) | 7.6% (active)
88 | CC1(C(=O)NS(=O)(=O)c2cccc(F)c2)CCN1C(=O)c1cccc2ccccc12 (stereo unspecified) | -0.25% (inactive)
89 | O=C(NCCN1CCOCC1)Nc1cccc(Cl)c1 | 0.46% (inactive)
90 | Brc1ccc(-c2nn[nH]n2)cc1 | 0.2% (inactive)
91 | Fc1ccc(NC(=S)N2CCc3[nH]c4ccccc4c3C2)cc1 | 9.22% (active)
92 | Cn1c(NN)nc2sc3c(c2c1=O)CCC3 | -0.59% (inactive)
93 | O=S(=O)(c1ccccc1)c1nc(-c2ccccc2)oc1NCCCN1CCOCC1 | 0.27% (inactive)
94 | C=CCC(Nc1ccccc1)c1cccc(OC)c1OC (stereo unspecified) | 0.2% (inactive)
95 | CCn1c(SCC(=O)N/N=C/C=C/c2ccccc2[N+](=O)[O-])nnc1-c1ccccc1 | 0.33% (inactive)
96 | CC1(c2cccc([N+](=O)[O-])c2)CC(C)(C)N(C(=O)c2ccccc2)c2ccccc21 (stereo unspecified) | 0.07% (inactive)
